What was measured:
[1] = target: T1, ATP-dependent translocase ABCB1 (Homo sapiens, UniProt P08183); experiment: Inhibition of P-gp mediated efflux in adriamycin-resistant human HepG2 cells assessed as intracellular rhodamine-123 accumulation at 0.125 to 10 uM incubated in dark condition for 90 mins by flow cytometry; type: cell-based
Procedure, shortened: (§1)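 HepG2/ADR cells seeded at 5 × 10^5/well and given compound plus 10 μM Rho123 in the dark at 37 °C for 90 min. Cells washed twice in ice-cold PBS, resuspended in PBS, read by flow cytometry in FL1 (Em 525 nm). Fold of control = (treated fluorescence − background)/(Rho123-only fluorescence − background).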

[2] = target: T1, ATP-dependent translocase ABCB1; experiment: Inhibition of P-gp mediated efflux in adriamycin-resistant human HepG2 cells assessed as intracellular rhodamine-123 accumulation at 1 uM incubated in dark condition for 90 mins by flow cytometry; type: cell-based; procedure, shortened: as §1
HepG2 = experiment: Cytotoxicity against adriamycin-resistant human HepG2 cells assessed as inhibition of cell proliferation after 48 hrs by MTT assay; type: functional, cell-based; details: HepG2, 48 h
Procedure, shortened: (§2)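 Seeded at 5 × 10^3 cells/well with graded compound levels, DMSO as negative control, 48 h. MTT added for 4 h, formazan dissolved in DMSO, OD read at 570 nm (reference 630 nm). IC50 by nonlinear regression; triplicate samples.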

[3] = target: T1, ATP-dependent translocase ABCB1; experiment: Inhibition of P-gp mediated efflux in adriamycin-resistant human HepG2 cells assessed as intracellular rhodamine-123 accumulation at 0.125 uM incubated in dark condition for 90 mins by flow cytometry relative to control; type: cell-based; procedure, shortened: as §1
[4] = target: T1, ATP-dependent translocase ABCB1; experiment: Inhibition of P-gp mediated efflux in adriamycin-resistant human HepG2 cells assessed as intracellular rhodamine-123 accumulation at 2 uM incubated in dark condition for 90 mins by flow cytometry relative to control; type: cell-based; procedure, shortened: as §1
NCI/ADR-RES = experiment: Intrinsic cytotoxicity against human MCF7/ADR cells assessed as inhibition of cell proliferation after 48 hrs by MTT assay; type: cell-based; procedure, shortened: as §2
[5] = target: T1, ATP-dependent translocase ABCB1; experiment: Inhibition of P-gp mediated efflux in adriamycin-resistant human HepG2 cells assessed as intracellular rhodamine-123 accumulation at 10 uM incubated in dark condition for 90 mins by flow cytometry relative to control; type: cell-based; procedure, shortened: as §1
[6] = Metabolic stability in Sprague-Dawley rat liver microsomes assessed as rate constant at 100 uM by HPLC-UV analysis; type: ADME, Microsome
Procedure, shortened: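 Rat liver microsomes at 1 mg protein/mL final, compound at 100 μM final (from a 10 mM CH3CN stock), in 100 mM PBS with 3.0 mM MgCl2 and 1.0 mM NADPH, pH 7.4, 37 °C. Sampled at 0 to 180 min and stopped with ice-cold CH3CN. Control run without NADPH. Centrifuged supernatants analysed by HPLC-UV; three independent experiments in triplicate.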

[7] = Cytotoxicity against HLF cells assessed as inhibition of cell proliferation after 48 hrs by MTT assay; type: cell-based; details: Homo sapiens; procedure, shortened: as §2
[8] = Half life in Sprague-Dawley rat liver microsomes at 100 uM by HPLC-UV analysis; type: ADME, Microsome

T1 sequence (P08183 whole entry): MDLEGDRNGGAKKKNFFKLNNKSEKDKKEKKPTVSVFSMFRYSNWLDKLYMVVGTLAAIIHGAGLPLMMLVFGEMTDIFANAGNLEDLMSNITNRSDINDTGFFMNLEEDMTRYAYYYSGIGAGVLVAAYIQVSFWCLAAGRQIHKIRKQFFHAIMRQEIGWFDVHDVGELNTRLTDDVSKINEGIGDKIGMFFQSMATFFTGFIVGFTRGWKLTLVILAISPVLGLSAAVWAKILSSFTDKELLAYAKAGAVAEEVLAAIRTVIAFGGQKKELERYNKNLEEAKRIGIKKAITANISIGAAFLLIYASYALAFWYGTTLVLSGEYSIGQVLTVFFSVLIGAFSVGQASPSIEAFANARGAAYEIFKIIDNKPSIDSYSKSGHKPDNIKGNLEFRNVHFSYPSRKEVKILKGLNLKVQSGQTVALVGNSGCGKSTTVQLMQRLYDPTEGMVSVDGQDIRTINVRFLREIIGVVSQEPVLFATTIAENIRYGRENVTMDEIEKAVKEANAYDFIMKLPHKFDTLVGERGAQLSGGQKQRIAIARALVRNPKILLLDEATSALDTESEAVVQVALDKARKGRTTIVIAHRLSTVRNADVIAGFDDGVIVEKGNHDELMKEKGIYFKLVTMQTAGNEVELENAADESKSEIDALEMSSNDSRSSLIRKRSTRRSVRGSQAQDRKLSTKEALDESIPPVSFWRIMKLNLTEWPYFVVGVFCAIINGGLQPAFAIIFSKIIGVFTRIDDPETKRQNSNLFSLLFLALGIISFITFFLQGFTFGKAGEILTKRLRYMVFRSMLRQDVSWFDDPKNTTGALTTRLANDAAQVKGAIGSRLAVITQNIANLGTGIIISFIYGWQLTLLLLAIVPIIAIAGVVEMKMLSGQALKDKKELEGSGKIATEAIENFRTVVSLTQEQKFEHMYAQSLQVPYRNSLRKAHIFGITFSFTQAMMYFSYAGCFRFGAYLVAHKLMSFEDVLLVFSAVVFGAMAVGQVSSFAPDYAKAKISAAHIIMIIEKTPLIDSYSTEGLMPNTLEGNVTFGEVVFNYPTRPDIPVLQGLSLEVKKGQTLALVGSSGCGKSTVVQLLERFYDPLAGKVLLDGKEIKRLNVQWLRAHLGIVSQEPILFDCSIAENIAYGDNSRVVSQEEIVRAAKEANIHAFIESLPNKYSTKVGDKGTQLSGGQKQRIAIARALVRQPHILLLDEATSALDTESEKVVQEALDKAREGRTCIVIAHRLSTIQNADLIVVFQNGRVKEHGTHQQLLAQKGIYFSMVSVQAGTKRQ

Row | Compound | IC50 (HepG2) [µM] | IC50 (NCI/ADR-RES) [µM] | INH [5] | further results
1 | C/C1=C\[C@H]2[C@@H](OC(=O)c3ccccc3)[C@@H](C)[C@H](O)[C@]2(O)[C@H](O)[C@](C)(O)/C=C/C(C)(C)[C@H](O)C[C@H]1O | – | – | – | INH [1]: Not Active
2 | CC(=O)O/C1=C(\C)[C@@H](O)[C@H]2[C@@H](OC(=O)c3ccccc3)[C@@H](C)[C@H](OC(=O)c3ccccc3)[C@]2(OC(C)=O)[C@H](OC(C)=O)/C(C)=C/CC(C)(C)[C@H](OC(C)=O)[C@H]1OC(C)=O | > 150 | > 150 | Active | INH [2]: Active; FC [3]: 1.37; FC [4]: 2.78
3 | CC(=O)O[C@@H]1C[C@@H](OC(=O)c2ccccc2)/C(C)=C/[C@H]2[C@@H](OC(=O)c3ccccc3)[C@@H](C)[C@H](O)[C@]2(O)[C@H](O)[C@](C)(O)/C=C/C1(C)C | – | – | Active | –
4 | CC(=O)O/C1=C(\C)[C@H]2O[C@](C)([C@@H](OC(C)=O)[C@]3(OC(C)=O)[C@@H]2[C@@H](OC(=O)c2ccccc2)[C@@H](C)[C@@H]3OC(C)=O)[C@H]2O[C@@H]2C(C)(C)[C@H](OC(C)=O)[C@H]1OC(C)=O | 130 | 55.6 | – | INH [2]: Active; FC [5]: 3.65
5 | COc1ccc(CCN(C)CCCC(C#N)(c2ccc(OC)c(OC)c2)C(C)C)cc1OC (stereo not given) | – | – | – | k el at 100 µM [6]: 0.000392 s⁻¹
6 | CC(=O)O[C@@H]1C[C@@H](OC(=O)c2ccccc2)/C(C)=C/[C@H]2[C@@H](OC(=O)c3ccccc3)[C@@H](C)[C@H](OC(C)=O)[C@]2(OC(C)=O)[C@H](O)[C@](C)(O)/C=C/C1(C)C | 93.3 | > 150 | Active | –
7 | CC(=O)O[C@@H]1[C@@H](O)C(=O)/C(C)=C/C2=C[C@@H](C)[C@H](O)[C@]2(OC(C)=O)[C@H](O)/C(C)=C/CC1(C)C | – | – | – | INH [1]: Not Active
8 | CC(=O)O[C@@H]1C[C@@H](OC(=O)c2ccccc2)/C(C)=C/[C@H]2[C@@H](OC(=O)c3ccccc3)[C@@H](C)[C@H](OS(=O)(=O)c3ccc(C)cc3)[C@]2(OC(C)=O)[C@H](O)[C@](C)(O)/C=C/C1(C)C | > 150 | > 150 | Active | IC50 [7]: > 100 µM
9 | CC(=O)O[C@@H]1[C@@H](OC(C)=O)C(C)(C)C/C=C(\C)[C@@H](OC(C)=O)[C@]2(OC(C)=O)[C@@H](/C=C(\C)[C@@H]1OC(C)=O)[C@@H](OC(=O)c1ccccc1)[C@@H](C)[C@@H]2OC(C)=O | – | – | Active | –
10 | C/C1=C\[C@H]2[C@@H](OC(=O)c3ccccc3)[C@@H](C)[C@H](O)[C@]2(O)[C@H](O)[C@](C)(O)/C=C/C(C)(C)[C@H](O)C[C@H]1OC(=O)c1ccccc1 | – | – | – | INH [1]: Not Active
11 | CC(=O)O[C@@H]1C[C@@H](OC(C)=O)C(C)(C)/C=C/[C@@](C)(O)[C@@H](O)[C@@]2(OC(C)=O)[C@@H](O)[C@H](C)[C@H](OC(=O)c3ccccc3)[C@@H]2/C=C/1C | – | – | Active | –
12 | CC(=O)O[C@@H]1C[C@@H](O)/C(C)=C/[C@H]2[C@@H](OC(=O)c3ccccc3)[C@@H](C)[C@H](O)[C@]2(OC(C)=O)[C@H](O)[C@](C)(O)/C=C/C1(C)C | – | – | – | INH [1]: Not Active
13 | COc1cc2c(cc1OC)CN(CCc1ccc(NC(=O)c3cc(OC)c(OC)cc3NC(=O)c3cnc4ccccc4c3)cc1)CC2 | 37.2 | 13.1 | Active | INH [2]: Not Active; half-life at 100 µM [8]: 3.5 h; k el at 100 µM [6]: 5.5e-05 s⁻¹; FC [3]: 1.04; FC [4]: 2.97; IC50 [7]: 16.7 µM
14 | CC(=O)O[C@@H]1[C@@H](O)C(=O)/C(C)=C/C2=C[C@@H](C)[C@H](OC(C)=O)[C@]2(OC(C)=O)[C@H](OC(C)=O)/C(C)=C/CC1(C)C | – | – | – | INH [1]: Not Active
15 | CC(=O)O[C@@H]1C[C@@H](OC(=O)c2ccccc2)/C(C)=C/[C@H]2[C@@H](OC(=O)c3ccccc3)[C@@H](C)[C@H](OC(=O)c3ccc(Br)cc3)[C@]2(OC(C)=O)[C@H](O)[C@](C)(O)/C=C/C1(C)C | 81.3 | > 150 | Active | –
16 | CC(=O)O[C@@H]1C[C@@H](OC(=O)c2ccccc2)/C(C)=C/[C@H]2[C@@H](OC(=O)c3ccccc3)[C@@H](C)[C@H](OC(=O)c3ccco3)[C@]2(OC(C)=O)[C@H](O)[C@](C)(O)/C=C/C1(C)C | > 150 | > 150 | Active | –

Row | Compound | IC50 (HepG2) [µM] | IC50 (NCI/ADR-RES) [µM] | INH [5] | further results
17 | CC(=O)O[C@@H]1C[C@@H](O)/C(C)=C/[C@H]2[C@@H](OC(=O)c3ccccc3)[C@@H](C)[C@H](O)[C@]2(OC(C)=O)[C@H](OC(=O)c2ccccc2)[C@](C)(O)/C=C/C1(C)C | – | – | Active | –
18 | CC(=O)O/C1=C(\C)[C@@H](O)[C@H]2[C@@H](OC(=O)c3ccccc3)[C@@H](C)[C@H](O)[C@]2(O)[C@H](O)/C(C)=C/CC(C)(C)[C@H](OC(C)=O)[C@H]1OC(C)=O | – | – | – | INH [1]: Not Active
19 | C[C@]12CC[C@H]3[C@@H](CCC4=CC(=O)CC[C@@]43C)[C@@H]1CC[C@@H]2O [TESTOSTERONE] | – | – | – | k el at 100 µM [6]: 0.00444 s⁻¹
20 | CC(=O)O[C@@H]1C[C@@H](OC(=O)c2ccccc2)/C(C)=C/[C@H]2[C@@H](OC(=O)c3ccccc3)[C@@H](C)[C@H](OC(=O)c3cccs3)[C@]2(OC(C)=O)[C@H](O)[C@](C)(O)/C=C/C1(C)C | > 150 | > 150 | Active | –
21 | CC(=O)O/C1=C(\C)[C@H]2O[C@@](C)([C@@H](OC(C)=O)CC(C)(C)[C@H](OC(C)=O)[C@H]1OC(C)=O)[C@@H](OC(C)=O)[C@]1(OC(C)=O)[C@@H]2[C@@H](OC(=O)c2ccccc2)[C@@H](C)[C@@H]1OC(C)=O | > 150 | > 150 | – | INH [2]: Active; FC [3]: 1.81; FC [4]: 3.07
22 | CC(=O)O[C@@H]1C[C@@H](OC(=O)c2ccccc2)/C(C)=C/[C@H]2[C@@H](OC(=O)c3ccccc3)[C@@H](C)[C@H](O)[C@]2(OC(C)=O)[C@H](O)[C@](C)(O)/C=C/C1(C)C | > 150 | > 150 | Active | INH [2]: Active; FC [3]: 1.32; FC [4]: 2.8
23 | CC(=O)O[C@@H]1C[C@@H](OC(=O)c2ccccc2)/C(C)=C/[C@H]2[C@@H](OC(=O)c3ccccc3)[C@@H](C)[C@H](OC(=O)c3ccccc3)[C@]2(OC(C)=O)[C@H](O)[C@](C)(O)/C=C/C1(C)C | > 150 | 64.2 | Active | INH [2]: Active
24 | CC(=O)O[C@@H]1C[C@@H](OC(=O)c2ccccc2)/C(C)=C/[C@H]2[C@@H](OC(=O)c3ccccc3)[C@@H](C)[C@H](OC(C)=O)[C@]2(OC(C)=O)C(=O)[C@](C)(O)/C=C/C1(C)C | > 150 | > 150 | Active | IC50 [7]: > 100 µM
25 | CC(=O)O/C1=C(\C)C(=O)[C@H]2[C@@H](OC(=O)c3ccccc3)[C@@H](C)[C@H](OC(C)=O)[C@]2(OC(C)=O)[C@H](OC(C)=O)/C(C)=C/CC(C)(C)[C@H](OC(C)=O)[C@H]1OC(C)=O | – | – | Active | INH [2]: Active
26 | CC(=O)O[C@@H]1[C@@H](OC(C)=O)C(=O)/C(C)=C/[C@H]2[C@@H](OC(=O)c3ccccc3)[C@@H](C)[C@H](OC(C)=O)[C@]2(OC(C)=O)[C@H](OC(C)=O)[C@]2(C)O[C@H]2CC1(C)C | – | – | Active | –
27 | CC(=O)O[C@@H]1C[C@@H](OC(=O)c2ccccc2)/C(C)=C/[C@H]2[C@@H](OC(=O)c3ccccc3)[C@@H](C)[C@H](O)[C@]2(OC(C)=O)[C@H](OC(C)=O)[C@](C)(O)/C=C/C1(C)C | – | – | Active | –
28 | CC(=O)O[C@@H]1[C@@H](OC(C)=O)C(=O)/C(C)=C/[C@H]2[C@@H](OC(=O)c3ccccc3)[C@@H](C)[C@H](OC(C)=O)[C@]2(OC(C)=O)[C@H](OC(C)=O)/C(C)=C/CC1(C)C | – | – | Active | –
29 | C/C1=C\[C@H]2[C@@H](O)[C@@H](C)[C@H](O)[C@]2(O)[C@H](O)[C@](C)(O)/C=C/C(C)(C)[C@H](O)C[C@H]1O | – | – | – | INH [1]: Not Active
30 | CC(=O)O/C1=C(\C)[C@@H](O)[C@H]2[C@@H](OC(=O)c3ccccc3)[C@@H](C)[C@H](OC(C)=O)[C@]2(OC(C)=O)[C@H](OC(C)=O)/C(C)=C/CC(C)(C)[C@H](OC(C)=O)[C@H]1OC(C)=O | – | – | Active | –
31 | CC(=O)O[C@@H]1[C@@H](OC(C)=O)C(=O)/C(C)=C/C2=C[C@@H](C)[C@H](OC(C)=O)[C@]2(OC(C)=O)[C@H](OC(C)=O)/C(C)=C/CC1(C)C | – | – | – | INH [1]: Not Active
32 | CC(=O)O[C@@H]1CC(=O)/C(C)=C/[C@H]2C=C(C)C(=O)[C@]2(OC(C)=O)[C@H](O)[C@](C)(O)/C=C/C1(C)C | – | – | – | INH [1]: Not Active

— ChEMBL document CHEMBL4431315, “Jatrophane Diterpenoids as Modulators of P-Glycoprotein-Dependent Multidrug Resistance (MDR): Advances of Structure-Activity Relationships and Discovery of Promising MDR Reversal Agents” (J Med Chem, 2016)
